# Laboratory results reported in publication PMC6986167 (Pharmacogenomics and Personalized Medicine, 2020).
# Several values for one entry are separate records, joined by “and”; a condition that tells them apart may be missing. Equal values may be shown once. Read-outs that look alike come from different tables or passages of the source.
# Key:
# [1] = AF patients, p = 0.02, cited from earlier work
# [2] = Minimal equilibrium rivaroxaban concentration in blood plasma by HPLC-MS; assay type: in vivo, patients
# In short: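 Plasma thawed at room temperature, protein-precipitated with methanol plus 0.1% hydrogen chloride 9:1, vortexed, left 10 min, spun 9000 RCF 10 min. C18 column at 40°C, isocratic ammonium acetate/formic acid, water:acetonitrile 70:30. Validated 5–1000 ng/mL. Genotypes by real-time PCR on EDTA blood.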
# [3] = data from the centers; cited from earlier work
# [4] = carriership of low function allelic variants, patients on clopidogrel; cited from earlier work
# [5] = tested on: platelets (ADP-activated, P2Y12 Reactivity Units)
smiles,measurement,setting,value
O=C(NC[C@H]1CN(c2ccc(N3CCOCC3=O)cc2)C(=O)O1)c1ccc(Cl)s1 [Rivaroxaban],equilibrium rivaroxaban concentration,[1]; first value of bleeding comparison,48±30
same,equilibrium rivaroxaban concentration,[1]; second value of bleeding comparison,34 ± 26
same,"Rivaroxaban concentration, M","[2]; ABCB1 3435 C>T CT+TT, N=73",80.6
same,"Rivaroxaban concentration, M","[2]; ABCB1 rs4148738 CC, N=19",78.8
same,"Rivaroxaban concentration, M","[2]; ABCB1 rs4148738 CT+TT, N=84",78.9
same,"Rivaroxaban concentration, M","[2]; CYP2C19*2 GA+AA, N=31",86.2
same,"Rivaroxaban concentration, M","[2]; CYP2C19*2 GG, N=72",75.7
same,"Rivaroxaban concentration, M","[2]; CYP3A5*3 AG+AA, N=19",69.7
same,"Rivaroxaban concentration, M","[2]; CYP3A5*3 GG, N=84",81.6
same,rivaroxaban concentration,[2]; patients with HAS-BLED 3–9,92.3 ± 64.9
same,rivaroxaban concentration,[2]; patients with HAS-BLED <3,67.2 ± 47.4
same,average level of plasma concentration of rivaroxaban,[3],40 ng/mL
same,patients beyond the therapeutic range,[3],~40%
same,variation of plasma concentration of rivaroxaban,[3],15 fold
COC(=O)[C@H](c1ccccc1Cl)N1CCc2sccc2C1 [clopidogrel],increase of risk of major adverse cardiovascular events (MACE),[4],1.5 fold
same,increase of risk of stent thrombosis,[4],2.8 fold
same,"Platelet reactivity units (PRU), M","[5]; ABCB1 3435 C>T CC, N=30",136.8 PRU
same,"Platelet inhibition rate (%), M","[5]; ABCB1 3435 C>T CC, N=30, ACS+AF patients on clopidogrel and rivaroxaban",29.8%
same,"Platelet inhibition rate (%), M","[5]; ABCB1 3435 C>T CT+TT, N=73",30.9%
same,"Platelet reactivity units (PRU), M","[5]; ABCB1 3435 C>T CT+TT, N=73",135.5 PRU
same,"Platelet reactivity units (PRU), M","[5]; ABCB1 rs4148738 CC (non-carriers of T), N=19",113.3 ± 57.1 PRU and 113.3 PRU
same,"Platelet inhibition rate (%), M","[5]; ABCB1 rs4148738 CC, N=19",34.5%
same,"Platelet reactivity units (PRU), M","[5]; ABCB1 rs4148738 CT+TT (T carriers), N=84",141.0 ± 62.3 PRU and 141.0 PRU
same,"Platelet inhibition rate (%), M","[5]; ABCB1 rs4148738 CT+TT, N=84",29.7%
same,"Platelet inhibition rate (%), M","[5]; CYP2C19*2 GA+AA, N=31",28.6%
same,"Platelet reactivity units (PRU), M","[5]; CYP2C19*2 GA+AA, N=31",145.2 PRU
same,"Platelet inhibition rate (%), M","[5]; CYP2C19*2 GG, N=72",31.4%
same,"Platelet reactivity units (PRU), M","[5]; CYP2C19*2 GG, N=72",131.9 PRU
same,"Platelet inhibition rate (%), M","[5]; CYP3A5*3 AG+AA, N=19",30.4%
same,"Platelet reactivity units (PRU), M","[5]; CYP3A5*3 AG+AA, N=19",139.8 PRU
same,"Platelet inhibition rate (%), M","[5]; CYP3A5*3 GG, N=84",30.6%
same,"Platelet reactivity units (PRU), M","[5]; CYP3A5*3 GG, N=84",135.0 PRU
same,platelet inhibition level,[5]; patients with in-hospital death,63.3%
same,platelet inhibition level,[5]; patients without in-hospital death,29.6%
